TRPC4 block: inhibitors of mouse TRPC4 channel, primary screen, Fluo4 calcium, HEK293 TRPC4beta/mu-opioid cells; DAMGO-evoked Fluo4 calcium flux; stronger effect = lower value; 0.39% of 300,000 active; B-score at 10 µM;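 active = B-score over 3 SD under the library average, no early fluorescence shift, positive overall ratio signal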
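material = TRPC4beta/mu-opioid receptor HEK293 cell line | probe or stimulus = sequential submaximal and maximal DAMGO stimulation | compound dosing = one concentration per compound | measured by = Fluo4 Ca2+ flux fluorescence | evaluation = integrated fluorescence ratio relative to baseline, converted to per-well B score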
TRPC6 activator: mouse TRPC6 channel activators, primary screen, cell-based, HEK293, membrane potential dye | Short transient receptor potential channel 6 (Mus musculus), Q61143 | HEK293-TRPC6 membrane potential dye fluorescence; stronger effect = higher value | B-score at 10 µM | 0.13% of 310,000 active | AID 2550, 2010;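 active = B-score of the integrated fluorescence ratio above library mean plus 3 SD, and starting fluorescence ratio within library mean plus 5 SD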;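 note: higher score means more depolarization so channel activation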
Target sequence (Q61143 whole entry, looked up): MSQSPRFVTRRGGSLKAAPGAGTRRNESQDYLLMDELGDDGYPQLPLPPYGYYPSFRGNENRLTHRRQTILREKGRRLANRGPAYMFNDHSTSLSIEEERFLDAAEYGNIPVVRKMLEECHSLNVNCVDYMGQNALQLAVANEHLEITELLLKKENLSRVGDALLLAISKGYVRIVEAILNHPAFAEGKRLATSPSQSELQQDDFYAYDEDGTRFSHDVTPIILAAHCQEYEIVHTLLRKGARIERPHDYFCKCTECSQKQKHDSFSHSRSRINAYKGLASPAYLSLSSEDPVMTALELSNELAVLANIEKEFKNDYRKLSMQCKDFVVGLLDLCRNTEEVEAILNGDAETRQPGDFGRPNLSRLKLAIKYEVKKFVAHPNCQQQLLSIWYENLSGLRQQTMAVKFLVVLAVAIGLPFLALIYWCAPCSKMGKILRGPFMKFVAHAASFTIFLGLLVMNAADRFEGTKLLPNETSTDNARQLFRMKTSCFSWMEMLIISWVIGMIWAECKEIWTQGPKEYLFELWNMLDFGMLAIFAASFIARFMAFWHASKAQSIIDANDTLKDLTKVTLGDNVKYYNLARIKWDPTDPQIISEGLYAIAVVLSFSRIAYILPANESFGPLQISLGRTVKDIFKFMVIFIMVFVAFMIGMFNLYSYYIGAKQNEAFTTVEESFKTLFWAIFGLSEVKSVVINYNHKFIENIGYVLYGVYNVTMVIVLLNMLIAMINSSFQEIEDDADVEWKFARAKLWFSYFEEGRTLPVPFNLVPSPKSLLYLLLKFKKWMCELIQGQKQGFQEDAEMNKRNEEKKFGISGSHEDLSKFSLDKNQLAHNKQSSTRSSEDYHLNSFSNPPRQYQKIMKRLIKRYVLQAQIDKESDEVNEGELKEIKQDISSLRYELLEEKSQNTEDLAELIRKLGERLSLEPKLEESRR
TRPC4 act: activators of mouse TRPC4 channel, primary screen, Fluo4 calcium, HEK293 TRPC4beta/mu-opioid cells; AID 2237, 2010; B-score at 10 µM; Fluo4 calcium fluorescence; stronger effect = higher value; 0.49% of 310,000 active; Short transient receptor potential channel 4 (Mus musculus), Q9QUQ5;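 active = B-score above 5 SD of library B-scores, and initial fluorescence ratio not above library mean plus 5 SD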;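 note: positive B-score marks a calcium rise read as TRPC4 activation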
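Assay system: HEK293 stable line with TRPC4beta plus mu-opioid receptor; schedule: 45 min room-temperature Fluo4 loading, 110 s read; technique: kinetic Fluo4 calcium fluorescence; evaluation: integrated baseline-normalised fluorescence ratio, converted to per-well B score; controls: buffer (low) and maximal DAMGO (high)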
TRPC6 inhibitor: mouse TRPC6 channel inhibitors, primary screen, cell-based, HEK293, membrane potential dye. Short transient receptor potential channel 6 (Mus musculus), Q61143. ACh-evoked depolarization; stronger effect = lower value. B-score at 10 µM. 1.1% of 310,000 active;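 active = B-score under library mean minus 3 SD, initial fluorescence not abnormally high, positive integrated signal ratio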;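 note: B-score derived from integrated fluorescence ratio over the kinetic read; more negative B-score means stronger inhibition of depolarization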
Kir21 inh: inhibitors of mouse Kir2.1 inward-rectifier potassium channel | Inward rectifier potassium channel 2 (Mus musculus), P35561 | HEK293-Kir2.1, FluxOR thallium flux fluorescence; stronger effect = lower value | B-score at 10 µM | 0.85% of 310,000 active;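 active = fluorescence ratio B-score at or below minus 3 SD of library scores, with starting-brightness B-score within 2 SD, cut at about -4.2 in these data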;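 note: channel flux triggered by added potassium and thallium sulfate stimulus; B-score of peak minus minimum fluorescence over baseline after thallium stimulus; more negative B-score means stronger Kir2.1 block with less thallium influx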
TRPC4 potent: positive allosteric modulators of TRPC4, primary screen, cell-based, mouse TRPC4beta, HEK293 mu-opioid, Fluo-4 calcium | DAMGO EC20, Fluo-4 Ca2+ flux; stronger effect = higher value | B-score at 10 µM | 0.42% of 310,000 active;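 active = B-score of calcium response area above 5 SD of library B-scores, with initial fluorescence ratio within 5 SD of library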;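 note: B-score of integrated fluorescence ratio over time as area under calcium response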
TRPC4 spec 2: second selectivity test of TRPC6 inhibitors: effect on mouse TRPC4; shares compounds with TRPC6 inhibitor; HEK293 TRPC4/MOR, membrane potential dye fluorescence; channel activated by saturating DAMGO dose; inhibition, % at 10 µM; 42% of 920 active; AID 2776;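 active = compounds whose fluorescence signal differed from control wells by over 3 SD, either direction, in both duplicate plates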
TRPC4 spec: mouse TRPC4 modulation by TRPC6 hits, confirmation, selectivity assay for TRPC6 inhibitor project, cell-based, HEK293 TRPC4/mu-opioid, membrane potential dye; shares compounds with TRPC6 inhibitor; membrane potential fluorescence; activity change, negative = inhibition, % at 10 µM; 61% of 920 active;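 active = rise or fall in signal beyond 3 SD of buffer-only wells in both replicate plates, either sign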;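 note: integrated kinetic ratio of fluorescence range over baseline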
HEK293 MPD ctr 2-1: nonspecific membrane potential effects, parental HEK293, confirmation, counter-screen for TRPC6 inhibitor project, cell-based, second counter screen | shares compounds with TRPC6 inhibitor | parental HEK293 membrane potential dye fluorescence; maximal acetylcholine challenge after compound addition | signal change vs control, % at 10 µM | 31% of 920 active;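 active = membrane potential signal moving either way by over 3 SD of the maximum-effect control, in both duplicate plates, meaning non-specific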
HEK293 MPD ctr-1: membrane potential modulation in parental HEK293, confirmation, counter-screen for TRPC6 inhibitor project, cell-based | shares compounds with TRPC6 inhibitor | parental HEK293 membrane potential dye fluorescence | membrane potential signal change, % at 10 µM | 60% of 920 active;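 active = membrane potential signal shifting up or down by more than 3 SD of buffer-only wells, on both duplicate plates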
HEK293 MPD ctr-2: parental HEK293 membrane potential modulation, confirmation, counter-screen for TRPC6 modulator project, cell-based. 51% of 2,400 active. AID 488924, 2010. membrane potential dye fluorescence. shares compounds with TRPC6 inhibitor. membrane potential signal change, % at 10 µM;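 active = membrane potential signal moves up or down beyond 5 SD from buffer-only wells, on both duplicate plates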
HEK293 MPD ctr 2-2: parental HEK293 nonspecific activity of TRPC6 modulators, second screen; 14% of 2,400 active; AID 488926; inhibition, % at 10 µM; shares compounds with TRPC6 inhibitor; membrane potential dye fluorescence; after compound, maximal acetylcholine stimulation;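 active = membrane potential signal drops by more than 5 SD from the mean control signal, in both duplicate plates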;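 note: plate controls were acetylcholine ECmax control wells for no effect and buffer only wells for full effect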
TRPC4 ctr mod: TRPC4 modulation by TRPC6 hit compounds, confirmation, selectivity assay for TRPC6 modulator project, cell-based, HEK293 TRPC4/mu-opioid, membrane potential dye, mouse; shares compounds with TRPC6 inhibitor; 69% of 2,400 active; membrane potential fluorescence; percent change from control (negative = decrease, positive = increase), % at 10 µM;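 active = membrane potential signal moved up or down beyond 5 SD of buffer control wells, in both duplicate plates, actives on both sides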;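 note: plate controls were assay buffer wells for no effect and DAMGO maximal-effect wells for full effect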
TRPC4 ctr inh 2: second check of whether TRPC6 modulators also affect mouse TRPC4 | shares compounds with TRPC6 inhibitor | HEK293 TRPC4/mu-opioid, membrane potential dye fluorescence; stimulated with maximal-effect DAMGO | inhibition, % at 10 µM | 55% of 2,400 active;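 active = drop in membrane potential signal beyond 5 SD of the control wells in both duplicate plates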;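 note: TRPC4 counter screen for TRPC6 hits run under conditions tuned for TRPC6 not TRPC4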
TRPC6 block conf: mouse TRPC6 channel inhibitors, confirmation, HEK293 cells, membrane potential dye, duplicate. 43% of 3,300 active. inhibition, % at 10 µM. shares compounds with TRPC6 inhibitor. AID 488960, 2010. ACh-evoked depolarization;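 active = fluorescence ratio falls more than 5 SD below the full-stimulation control mean, in both duplicate runs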;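 note: integrated fluorescence ratio of peak minus minimum over baseline after agonist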
TRPC6 act confirm: mouse TRPC6 channel activators, confirmation, HEK293 cells, membrane potential dye, duplicate | activation, % at 10 µM | AID 488961, 2010 | 11% of 2,800 active | HEK293-TRPC6 membrane potential dye fluorescence, FDSS | shares compounds with TRPC6 inhibitor;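 active = ratio signal rise beyond 5 SD above unstimulated control wells' mean, seen in both duplicate runs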;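 note: plate controls were buffer EC0 wells for no effect and acetylcholine ECmax response for full effect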
* marks the source's active call; other numbers are inactive results; i = inactive; · = not tested or not shown; + = active, no number. An excerpt weighted towards active compounds, which were near 2.9% of everything screened.

SMILES	TRPC4 block	TRPC6 activator	TRPC4 act	TRPC6 inhibitor	Kir21 inh	TRPC4 potent	TRPC6 block conf	TRPC6 act confirm	others
COCC(C)NCC(=O)NC(C)CCc1ccccc1 (stereo not drawn)	i	i	i	i	0	i	·	·
O=C(NC(=S)Nc1ccc(F)c(Cl)c1)C1CC1	i	i	i	i	1.2	i	·	·
CCNC(=O)/C(C#N)=C/c1c(N2CCN(c3ccc(OC)cc3)CC2)nc2c(C)cccn2c1=O	i	i	i	i	0.69	i	·	·
Cc1ccc(C(CNS(=O)(=O)c2ccc(Br)cc2)N2CCN(C)CC2)cc1 (stereo not drawn)	i	i	i	i	-4	i	·	·
Cc1cc2nc3ccc(N(C)C)cc3nc2cc1N	i	i	i	-6.4*	-3.1	i	i	i	HEK293 MPD ctr-2=-82%*;HEK293 MPD ctr 2-2=i;TRPC4 ctr mod=-42%*;TRPC4 ctr inh 2=i
Cc1occc1C(=O)/C(C#N)=C/c1ccc(O)c(Br)c1	i	73*	46*	i	-1.2	i	·	508%*	HEK293 MPD ctr-2=+;HEK293 MPD ctr 2-2=107%*;TRPC4 ctr mod=236%*;TRPC4 ctr inh 2=i
CCCCn1c2ccc(F)cc2c2nnc(SCCN3CCCCC3)nc21	i	i	i	-5.6*	-0.62	i	i	i	HEK293 MPD ctr-2=-74%*;HEK293 MPD ctr 2-2=i;TRPC4 ctr mod=-19%*;TRPC4 ctr inh 2=38%*
COCCN(C(=O)COC(=O)CCCOc1ccccc1)c1c(N)n(Cc2ccccc2)c(=O)[nH]c1=O	i	i	i	i	1.6	i	·	·
Cc1nc2ccc(NC(=O)c3cc(S(=O)(=O)N(C)c4ccccc4)ccc3Cl)cc2s1	i	i	i	i	0.48	i	·	·
COc1ccc2c(COC(=O)CCS(=O)(=O)c3ccc(C)cc3)cc(=O)oc2c1	i	i	i	-5.3*	-2.1	i	i	i	HEK293 MPD ctr-2=i;HEK293 MPD ctr 2-2=i;TRPC4 ctr mod=i;TRPC4 ctr inh 2=i
COc1ccccc1Nc1nc(NCc2ccco2)c2ccccc2n1	i	i	i	i	1	i	·	·
Cc1ccc(NC(=O)Cn2c(=O)oc3ccccc32)cc1	i	i	i	i	-0.01	i	·	·
CCCn1c2ccccc2c2nnc(SCCN3CCOCC3)nc21	i	i	i	i	0.53	i	·	·
COc1ccc([N+](=O)[O-])cc1NC(=O)C(C)N1CCCC1 (stereo not drawn)	i	i	i	-6.1*	0.07	i	72%*	i	HEK293 MPD ctr-2=i;HEK293 MPD ctr 2-2=86%*;TRPC4 ctr mod=i;TRPC4 ctr inh 2=i
CN(C)c1ccc(/C=N/NC(=O)CN2CCN(c3ccc(F)cc3)CC2)cc1	i	i	i	i	0.3	i	·	·
Cc1cccn2c(=O)c(C(=O)NCCCN3CC(C)CC(C)C3)c(O)nc12 (stereo not drawn)	i	i	73*	-5.1*	2.2	i	i	i	HEK293 MPD ctr-2=-140%*;HEK293 MPD ctr 2-2=i;TRPC4 ctr mod=i;TRPC4 ctr inh 2=i
CCOC(=O)N1CCN(C(=O)CN(c2cc(Cl)ccc2OC)S(=O)(=O)c2ccccc2)CC1	i	i	i	-7.9*	-0.94	i	i	i	TRPC4 spec 2=i;TRPC4 spec=7.5%*;HEK293 MPD ctr 2-1=i;HEK293 MPD ctr-1=3.1%*
Cc1ccc(S(=O)(=O)NCC(=O)N2CCN(c3ccc(F)cc3)CC2)cc1	i	i	i	i	0.01	i	·	·
COc1ccc(Cc2noc(CN3CCCC(OCc4ccccn4)C3)n2)cc1OC (stereo not drawn)	i	i	i	i	1.6	i	·	·
CCCCCCCCCCn1ccc(=N)cc1	i	i	i	-9.1*	-3.1	i	56%*	i	TRPC4 spec 2=i;TRPC4 spec=i;HEK293 MPD ctr 2-1=i;HEK293 MPD ctr-1=i
CC(C)Oc1ccc(OCCCN2CCCCCC2)cc1	i	i	i	i	-0.14	i	·	·
CN1CCc2c(sc3c2c(=O)n(-c2cccc(Cl)c2)c2nncn32)C1	i	i	i	-5.5*	1.3	i	i	i	HEK293 MPD ctr-2=i;HEK293 MPD ctr 2-2=i;TRPC4 ctr mod=7.0%*;TRPC4 ctr inh 2=i
Cc1ccc(-n2nc3cc(C)c(N)cc3n2)cc1	i	i	i	i	1.2	i	·	·
